What is called IC50 is the concentration at which inhibition is half-maximal.

The record followed here is ChEMBL document CHEMBL1135470, “Synthesis and protein kinase inhibitory activity of balanol analogues with modified benzophenone subunits” (J Med Chem, 2002).

Assay [1] concerns the target cAMP-dependent protein kinase catalytic subunit alpha (Bos taurus, UniProt P00517). Nature of the assay: Inhibition of cAMP-dependent Protein kinase A (PKA).
Assay [2] deals with Protein kinase C beta type (Homo sapiens, UniProt P05771). The assay can be described thus: Inhibition of partially purified recombinant human calcium sensitive protein kinase C beta 2. The procedure, abridged: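 Enzyme source was partially purified recombinant human PKC isozymes and PKA. IC50 was calculated from four-point curves of 10-fold dilutions, following a previously published procedure.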
Sequence of Protein kinase C beta type (P05771 whole entry): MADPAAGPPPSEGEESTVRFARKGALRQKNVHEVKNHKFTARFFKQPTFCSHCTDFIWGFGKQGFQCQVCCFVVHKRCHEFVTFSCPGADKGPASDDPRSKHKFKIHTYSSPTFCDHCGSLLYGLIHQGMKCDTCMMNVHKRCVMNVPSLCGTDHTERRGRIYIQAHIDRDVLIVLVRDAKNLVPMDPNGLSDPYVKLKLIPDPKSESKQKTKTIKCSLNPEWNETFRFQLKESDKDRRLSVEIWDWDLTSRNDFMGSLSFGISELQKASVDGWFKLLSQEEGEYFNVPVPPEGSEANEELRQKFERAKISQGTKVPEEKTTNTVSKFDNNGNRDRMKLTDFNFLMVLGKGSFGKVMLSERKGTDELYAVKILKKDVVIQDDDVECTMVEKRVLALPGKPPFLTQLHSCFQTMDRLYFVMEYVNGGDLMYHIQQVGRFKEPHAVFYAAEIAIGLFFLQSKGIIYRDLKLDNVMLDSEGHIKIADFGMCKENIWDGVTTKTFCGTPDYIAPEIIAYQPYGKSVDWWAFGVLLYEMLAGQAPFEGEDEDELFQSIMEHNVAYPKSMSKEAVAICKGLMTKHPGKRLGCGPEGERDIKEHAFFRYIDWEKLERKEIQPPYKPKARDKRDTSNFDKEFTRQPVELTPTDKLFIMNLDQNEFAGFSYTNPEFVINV

The species entered for a further assay is Homo sapiens. The assay can be described thus: Inhibition of phorbol-12-myristate-13-acetate (PMA)induced superoxide burst in human neutrophils. The class given is functional. The procedure, abridged:
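A cellular assay in human neutrophils measured inhibition of the superoxide burst induced by phorbol-12-myristate-13-acetate (PMA). Compounds were tested up to a maximum of 10 μM. IC50 was calculated from four-point curves of 10-fold dilutions, following a previously published procedure.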

Assay [3] addresses Protein kinase C alpha type (Homo sapiens, UniProt P17252). Nature of the assay: Inhibition of partially purified recombinant human calcium sensitive protein kinase C alpha.
Assay [4] deals with T1, Protein kinase C epsilon type (Homo sapiens, UniProt Q02156).
T1 sequence (Q02156 whole entry): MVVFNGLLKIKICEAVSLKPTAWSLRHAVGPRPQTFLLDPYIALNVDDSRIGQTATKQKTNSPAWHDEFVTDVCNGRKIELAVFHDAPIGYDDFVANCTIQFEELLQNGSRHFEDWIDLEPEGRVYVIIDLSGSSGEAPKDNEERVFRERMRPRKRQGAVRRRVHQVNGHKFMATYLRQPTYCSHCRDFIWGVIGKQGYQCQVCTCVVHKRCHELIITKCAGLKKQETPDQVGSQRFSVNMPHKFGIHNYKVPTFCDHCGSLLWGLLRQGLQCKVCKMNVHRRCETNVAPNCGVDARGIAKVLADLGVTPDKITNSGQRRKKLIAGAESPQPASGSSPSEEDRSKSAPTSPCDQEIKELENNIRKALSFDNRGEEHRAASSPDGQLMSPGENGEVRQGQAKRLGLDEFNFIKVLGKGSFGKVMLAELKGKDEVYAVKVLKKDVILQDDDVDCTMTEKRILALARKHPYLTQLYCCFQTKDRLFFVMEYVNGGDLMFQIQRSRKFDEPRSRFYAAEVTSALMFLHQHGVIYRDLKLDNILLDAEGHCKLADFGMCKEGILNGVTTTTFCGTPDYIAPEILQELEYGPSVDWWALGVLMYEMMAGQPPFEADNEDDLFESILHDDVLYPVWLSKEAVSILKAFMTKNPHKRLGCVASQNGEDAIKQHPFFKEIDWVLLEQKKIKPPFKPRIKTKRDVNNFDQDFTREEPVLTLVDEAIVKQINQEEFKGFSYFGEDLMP
Nature of the assay: Inhibition of partially purified recombinant human calcium insensitive protein kinase C epsilon.

On to `O=C(NC1CNCCC[C@H]1OC(=O)c1cc(O)c(C(=O)c2c(O)cccc2O)c(O)c1)c1ccc(O)cc1` (stereo not given in full), for which the IC50 in assay [1] came out at 0.44 µM; in assay [2], 7.6 µM; in the assay listed under Homo sapiens, 9.2 µM; in assay [3], 0.86 µM; in assay [4], 2.1 µM.
In the same order, the values of `O=C(NC1CCCC1OC(=O)c1ccc(C(=O)c2c(O)cccc2C(=O)O)cc1)c1ccc(O)cc1` (stereo not given) are 1.7 µM, 4.5 µM, over 10 µM, 34 µM and 30 µM.
The matching figures for `O=C(NC1CNCC1OC(=O)c1cc(O)c(C(=O)c2c(O)ccc3ccccc23)c(O)c1)c1ccc(O)cc1` (stereo not given): 0.29 µM, 5.6 µM, 1.5 µM, 5.6 µM and 2.2 µM.
